This note sets out measurements from ChEMBL document CHEMBL3259774, “Antimycobacterial activity of chiral aminoalcohols with camphane scaffold” (Eur J Med Chem, 2014).

This assay has as its system Mycobacterium tuberculosis. The assay is described as follows: Antimycobacterial activity against rifampicin and isoniazid-resistant Mycobacterium tuberculosis 43 assessed as growth inhibition. It counts as functional. The essentials: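 MDR strain 43, resistant to rifampicin and isoniazid, was a clinical isolate from an HIV-negative Bulgarian adult with pulmonary TB. Tested by the Canetti proportion method on Löwenstein–Jensen medium, with compound in DMSO added before coagulation. Colonies were compared with drug-free control as percent inhibition. MIC is the lowest concentration giving complete inhibition (0% growth).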

Values after ≈ are worked out from the molar mass of the structure shown.

As usually defined, the MIC is the least concentration at which growth counts as inhibited. Consider `CC1(C)[C@@H]2CC[C@@]1([C@@H](O)CN1CCCCC1)C(=O)C2`, for which the MIC turned out to be 18.9 µM (≈ 5.02 µg/mL). Take `CC1(C)[C@@H]2CC[C@@]1([C@H](O)CN1CCN(c3ccc(F)cc3)CC1)C(=O)C2`: the MIC was found to be 0.55 µM (≈ 0.198 µg/mL). Regarding `CC1CCN(C[C@@H](O)[C@]23CC[C@H](CC2=O)C3(C)C)CC1`, the MIC was 0.72 µM (≈ 0.201 µg/mL). The result for `CC1(C)[C@@H]2CC[C@@]1([C@@H](O)CN1CCOCC1)C(=O)C2` reads greater than 18.7 µM; that for `CC1(C)[C@@H]2CC[C@@]1([C@@H](O)CN1CCN(c3ccc(F)cc3)CC1)C(=O)C2`, 0.55 µM (≈ 0.198 µg/mL); that for `CC1(C)[C@@H]2CC[C@@]1([C@H](O)CN1CCN(c3ccc(Cl)cc3)CC1)C(=O)C2`, 0.27 µM (≈ 0.102 µg/mL).
